Sampled rows, rich in hits. Any-hit rate of the full collection: about 1.8%.
TDP2 inh = TDP2 (human) inhibition, absorbance primary screen; inhibition, % at 12.8 µM; O95551; recombinant TDP2, T5PNP hydrolysis, p-nitrophenol absorbance 415 nm; 370,000 tested, 0.34% active; AID 720702;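 active means inhibition above the mean of all tested compounds plus 3 SD, set per campaign, cut at about 25% in these data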;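 further: 0% = DMSO with enzyme and 100% = buffer with substrate but no TDP2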
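System: recombinant human TDP2 / Amount: 120 nM TDP2 per well / Also added: 5 mM T5PNP chromogenic substrate / Doses: 12.8 µM single point, 1% DMSO / Incubation: 2 h at 37 °C / Detection: p-Nitrophenol epi absorbance / Evaluation: % inhibition relative to enzyme-containing and enzyme-free wells / Repeats: singlicate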
UHRF1 MBD2 ctr = human UHRF1 methylated DNA binding inhibitors. UHRF1 binding to methylated oligo, TR-FRET. inhibition, % at 4.4 µM. 370,000 tested, 0.75% active. AID 687016; in the data active means inhibition above about 21%;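 further: UHRF1 SRA domain binding a hemimethylated CpG hairpin DNA probe; 0% = median of test compound wells and 100% = reference inhibitor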
Target sequence (Q96T88 whole entry, looked up, the tested form may be a part): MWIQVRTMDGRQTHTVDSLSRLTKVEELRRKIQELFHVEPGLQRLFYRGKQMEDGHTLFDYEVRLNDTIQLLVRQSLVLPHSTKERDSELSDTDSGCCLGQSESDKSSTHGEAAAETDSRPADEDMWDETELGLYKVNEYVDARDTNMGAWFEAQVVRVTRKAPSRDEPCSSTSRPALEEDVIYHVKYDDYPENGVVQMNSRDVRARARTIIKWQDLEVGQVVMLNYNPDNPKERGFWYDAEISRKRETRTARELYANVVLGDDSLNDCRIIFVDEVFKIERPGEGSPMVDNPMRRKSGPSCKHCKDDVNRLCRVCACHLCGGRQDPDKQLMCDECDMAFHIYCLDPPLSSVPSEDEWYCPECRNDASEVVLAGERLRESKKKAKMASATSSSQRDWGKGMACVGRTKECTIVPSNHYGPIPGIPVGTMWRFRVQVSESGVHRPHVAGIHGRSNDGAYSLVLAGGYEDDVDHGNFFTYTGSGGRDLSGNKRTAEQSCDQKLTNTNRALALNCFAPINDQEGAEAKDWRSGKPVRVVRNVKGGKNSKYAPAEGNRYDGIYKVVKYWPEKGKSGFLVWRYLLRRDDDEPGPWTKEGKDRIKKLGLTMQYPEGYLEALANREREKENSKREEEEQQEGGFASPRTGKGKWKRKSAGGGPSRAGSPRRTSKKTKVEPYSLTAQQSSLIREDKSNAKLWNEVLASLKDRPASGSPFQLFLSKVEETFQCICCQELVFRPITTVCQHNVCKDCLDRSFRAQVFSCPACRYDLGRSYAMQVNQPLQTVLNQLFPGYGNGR
MBD2 inh = inhibitors of human MBD2 binding to methylated oligonucleotide. TR-FRET. inhibition, % at 4.4 µM. 370,000 tested, 0.31% active. AID 686964; in the data active means inhibition above about 13%
LEDGF integ inh = blocks HIV-1 LEDGF/p75-dependent DNA integration; TR-FRET IN-LEDGF/p75 DNA integration, Eu/Cy5; 370,000 tested, 0.64% active; inhibition, % at 3.7 µM;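 active means inhibition above the screen-wide mean plus 3 SD, cut at about 13% in these data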;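 further: signal is the Cy5 over europium emission ratio at 671 and 618 nm; 0% = plate median of compound wells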
HCV core dimer = HCV core protein dimerization inhibition. 300,000 tested, 0.33% active. inhibition, % at 5 µM. TR-FRET GST/Flag-core106 dimerization, 1536-well;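 active means inhibition above the mean of all tested compounds plus 3 SD, set per screening campaign, cut at about 45% in these data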
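System – GST-tagged and Flag-tagged HCV core protein residues 1-106 · Repeats – one well for each compound · Technique – TR-FRET 671 and 617 nm emission · Doses – one concentration, 5 µM, in 0.5% DMSO · Times – 4 h, 22.5 °C incubation · Also added – Eu donor and XL665 acceptor anti-tag antibodies · Measure – percent inhibition of core106 dimerization signal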
Starred values were filed as active, the others as inactive; . = no result shown.

SMILES	TDP2 inh	UHRF1 MBD2 ctr	MBD2 inh	LEDGF integ inh	HCV core dimer
Cc1ccc(N2C(=O)NC3(CCCCC3)C2=O)cc1	-5	23*	11	-4	1
CCC(=O)Nc1nc2ccccc2n1Cc1ccccc1	7	-2	2	6	-3
COc1ccc(-c2nc3cc(C)c(Br)c(C)n3c2Cc2ccccc2C(F)(F)F)cc1OC	9	25*	7	-2	.
S=C(Nc1ccccc1Cl)N(Cc1ccccc1)Cc1cccnc1	0	1	-7	2	2
CCCn1nc(C(=O)Nc2nc3ccccc3[nH]2)c2ccccc2c1=O	-2	-7	2	2	6
N#C/C(=C\c1ccc(O)cc1)C(=O)N1CCCC1	8	21*	8	-2	-5
Cc1ccc(C)c(N2C(=N)S/C(=C\c3ccc(-c4ccccc4C(=O)O)o3)C2=O)c1	-8	21*	11	-4	5
CC(C)(C)OC(=O)NCc1cc(F)ccc1/C=C/S(=O)(=O)NCc1ccccc1	-1	-2	-1	0	.
Nc1nc(-c2cccs2)c(-c2cccs2)s1	2	-5	2	0	6
C/C(=N\NC(=O)c1cc(O)cc(O)c1)c1ccc(NC(=O)Cc2ccccc2)cc1	7	46*	12	16*	-7
O=C1Nc2ccc(Br)cc2/C1=C/C(=O)c1ccccc1	10	-1	-8	0	.
Cc1nc(CNS(=O)(=O)c2cccc(F)c2)cs1	2	2	-3	1	-3
CN1CCc2cc3c(c4c2[C@H]1[C@H](O)c1ccccc1-4)OCO3	4	35*	66*	9	-11
COc1cccc2cc(/C(C)=N/Nc3nc(-c4cc(C)ccc4C)cs3)c(=O)oc12	12	-5	-4	-2	76*
O=C(Nc1ncc2c(n1)CC(c1ccco1)CC2=O)c1ccccc1 (configuration not stated)	-9	-1	-7	0	-3
CCOC(=O)N1C(=O)C[C@](Sc2ccc(OC)cc2)(C(=O)N2CCCC2)[C@H]1c1ccc(OC)cc1	1	9	4	1	.
Cc1ccc(C(=O)NN2CC(O)=C(c3nc(-c4cccc([N+](=O)[O-])c4)cs3)C2=N)cc1	4	0	2	2	54*
COc1cc(C(=O)Oc2c(OC)cc(C(=S)N3CCOCC3)cc2OC)cc(OC)c1OC	-6	24*	2	-3	13
CCOC(=O)/C=C1\SCC(=O)N1Cc1nnc(-c2ccccc2Br)o1	2	-2	-3	-1	64*
CC1CCN(C(=S)c2ccc3c(c2)OCO3)CC1	-9	61*	0	2	-3
Cc1ccc(-n2c(C)cc(/C=N/NC(=O)Cn3c4ccccc4c(=O)c4ccccc43)c2C)cc1	-25	-1	-6	9	68*
Cc1cc(C)c2cc(CN(Cc3ccco3)C(=S)NCC3CCCO3)c(=O)[nH]c2c1 (configuration not stated)	-3	45*	4	-1	10
CCOC(=O)c1ccc(N/C=C/C(=O)C(C)(C)C)cc1	-5	-1	4	-5	4
O=C(Cn1c(=O)n(Cc2ccco2)c(=O)c2c3c(sc21)CCCCC3)Nc1ccccc1	-20	14	5	5	56*
O=C(Nc1nc(-c2ccccn2)cs1)c1cc2ccccc2o1	0	17	1	-6	4
SMILES	TDP2 inh	UHRF1 MBD2 ctr	MBD2 inh	LEDGF integ inh	HCV core dimer
CCOC(=O)[C@]12CCCC=C1N(CCCOC)C(=O)[C@@H]2CC(=O)NCc1cccc2ccccc12	-2	3	-2	4	.
COC(=O)C1=C(C)N(C)C(=NCc2cccc(C(F)(F)F)c2)NC1c1ccc(C(F)(F)F)cc1 (configuration not stated)	3	2	0	2	.
Cc1ccc(C(C)C)cc1OCC(=O)Nc1nnc(C2CC2)s1	9	27*	4	1	.
CCN1Cc2nnn(Cc3ccccc3)c2-c2cc(N3CCCC3)ccc2S1(=O)=O	9	-4	3	-2	.
Cc1cccc2c(N=Nc3ccc(S(=O)(=O)Nc4ccc(Cl)cc4)cc3[N+](=O)[O-])c(O)[nH]c12	-8	0	2	5	49*
Cc1cc(Br)cn2c(Cc3cccc(F)c3)c(-c3cccc(Cl)c3)nc12	-11	4	-1	7	.
O=C(NN=C/C=C/c1ccco1)c1cc(-c2ccc(Cl)cc2)n[nH]1	-1	0	0	1	.
C[C@H](O)[C@@H]1CN2CCc3c([nH]c4c(-c5ccccc5)cccc34)[C@@H]2C[C@@H]1N(C)C(=S)Nc1ccc(C#N)cc1	-2	-1	-3	4	.
CCNc1ccc(Br)cc(C(=O)/C=C/c2ccccc2Cl)c1=O	8	0	-2	12	42
COC(=O)c1ccc2nc(-c3cccc(Cl)c3)c(CC3CCCCC3)n2c1	-2	22*	5	5	.
CCc1cc2cc(C(=O)Nc3ccc(C)cc3)sc2s1	-1	0	-4	0	52*
C=CCOC(=O)C1=C(C)NC(SCC(=O)Nc2nccs2)=C(C#N)C1c1cccs1 (configuration not stated)	-9	-2	2	0	49*
CCCCN1C[C@@H](COCc2ccccc2)Oc2cc(F)ccc2S1(=O)=O	1	5	0	-3	.
CCCC#C/C(CCC)=C1\c2ccccc2C(=O)N1c1ccccc1	2	15	2	-4	.
CCOc1ccc(CCNC(=O)Nc2ccccc2C)cc1OCC	3	21*	-1	-8	-16
O=Cc1cn(CC(=O)NCC2CCCO2)c2ccccc12 (configuration not stated)	-8	7	-5	5	-7
CCc1nnc(NCC(=O)N2CCc3ccccc32)s1	-4	-2	-4	6	88*
C=CCN(C)CC#Cc1ccccc1C	2	2	-1	-1	.
O=C1Nc2ccccc2C1Cc1ccccn1 (configuration not stated)	17	0	1	1	2
OCc1cn(-c2ccccc2)nc1-c1ccco1	3	-2	1	-3	12

Assay outcomes deposited in PubChem by The Scripps Research Institute Molecular Screening Center.
